Laboratory results taken from ChEMBL document CHEMBL1133390, “Effects of stilbene constituents from rhubarb on nitric oxide production in lipopolysaccharide-activated macrophages” (Bioorg Med Chem Lett, 2000).

How the values were obtained:
Format in all cases: functional
Mus musculus [1] = species on record: Mus musculus; test: Inhibitory activity against nitric oxide production in LPS-activated mouse peritoneal macrophages
Method in brief: (§1)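 Peritoneal exudate cells from male ddY mice, 5 × 10^5 cells/well, pre-cultured 1 h at 37 °C in RPMI 1640 with 5% FCS. Nonadherent cells washed off; adherent macrophages (>95%) given 10 µg/mL LPS plus test compound (DMSO, final 0.5%) for 20 h. Nitrite in medium measured by Griess reagent. Inhibition calculated relative to LPS-stimulated and unstimulated wells; IC50 determined graphically (N=4).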

Mus musculus [2] = species on record: Mus musculus; test: Compound (at 100 uM) was tested for inhibition against nitric oxide production in LPS-activated mouse peritoneal macrophages; method in brief: as §1
Mus musculus [3] = species on record: Mus musculus; test: Compound was tested for inhibitory activity against nitric oxide production in LPS-activated mouse peritoneal macrophages (*,showed cytotoxicity at 100 uM)
Mus musculus [4] = species on record: Mus musculus; test: Compound (at 10 uM) was tested for inhibition against nitric oxide production in LPS-activated mouse peritoneal macrophages
Mus musculus [5] = species on record: Mus musculus; test: Compound was tested for inhibitory activity against nitric oxide production in LPS-activated mouse peritoneal macrophages (*,showed cytotoxicity at 30 uM)
Mus musculus [6] = species on record: Mus musculus; test: Compound (at 30 uM) was tested for inhibition against nitric oxide production in LPS-activated mouse peritoneal macrophages

Structure (SMILES)	IC50 (Mus musculus [1]) [µM]	inhibition at 100 µM (Mus musculus [2]) [%]	further results
Cc1cc(O)c2c(c1)C(=O)c1cccc(O)c1C2=O [CHRYSOPHANOL]	> 100	2	–
COC[C@H]1O[C@@H](Oc2cc(/C=C/c3ccc(OC)c(OC)c3)cc(OC)c2)[C@H](OC)[C@@H](OC)[C@@H]1OC	5.8	–	–
Oc1cc(O)cc(/C=C/c2ccc(O)c(O)c2)c1 [PICEATANNOL]	23	–	–
O=C(O)c1cc(O)c(O)c(O)c1 [GALLIC ACID]	63	–	–
COc1cc(/C=C/c2ccc(OC)c(O)c2)cc(OC)c1	–	–	IC50 (Mus musculus [3]): 23 µM
COc1ccc(/C=C/c2cc(O)cc(O[C@@H]3O[C@H](CO)[C@@H](O)[C@H](O)[C@H]3O)c2)cc1O [RHAPONTIN]	> 100	25	–
COc1ccc(/C=C/c2cc(O)cc(O[C@@H]3O[C@H](CO)[C@@H](O)[C@H](O)[C@H]3OC(=O)c3cc(O)c(O)c(O)c3)c2)cc1O	13	–	–
Oc1cc(O)cc(CCc2ccc(O)c(O)c2)c1	32	–	–
C(=C\c1ccccc1)/c1ccccc1	> 100	21	–
Oc1ccc(/C=C/c2cc(O)cc(O)c2)cc1 [RESVERATROL]	68	–	–
COc1cc(O)cc(/C=C/c2ccc(OC)c(OC)c2)c1	–	–	IC50 (Mus musculus [3]): 19 µM
Cc1cc(O[C@@H]2O[C@H](CO)[C@@H](O)[C@H](O)[C@H]2O)c2c(c1)C(=O)c1cccc(O)c1C2=O [CHRYSOPHANEIN]	> 100	20	–
COc1cc(/C=C/c2cc(O)cc(O[C@@H]3O[C@H](CO)[C@@H](O)[C@H](O)[C@H]3O)c2)ccc1O	> 100	5	–
O=C1c2cccc(O)c2C(=O)c2c(O[C@@H]3O[C@H](CO)[C@@H](O)[C@H](O)[C@H]3O)cc(CO)cc21	> 100	46	–
COc1cc(/C=C/c2ccc(OC)c(OC)c2)cc(OC)c1 [(E)-3,4,3',5'-TETRAMETHOXYSTILBENE]	28	–	–
COc1cc(O[C@@H]2O[C@H](CO)[C@@H](O)[C@H](O)[C@H]2O)c2c(O)c(C(C)=O)c(C)cc2c1	69	–	–
COC[C@H]1O[C@@H](Oc2cc(/C=C/c3cc(OC)cc(OC)c3)ccc2OC)[C@H](OC)[C@@H](OC)[C@@H]1OC	27	–	–

Structure (SMILES)	IC50 (Mus musculus [1]) [µM]	inhibition at 100 µM (Mus musculus [2]) [%]	further results
COc1ccc(/C=C/c2cc(O)cc(O[C@@H]3O[C@H](COC(=O)c4cc(O)c(O)c(O)c4)[C@@H](O)[C@H](O)[C@H]3O)c2)cc1O	11	–	–
c1ccc(CCc2ccccc2)cc1	> 100	26	–
OC[C@H]1O[C@@H](Oc2cc(/C=C/c3cc(O)cc(O)c3)ccc2O)[C@H](O)[C@@H](O)[C@@H]1O	> 100	10	–
Cc1cc(O)c2c(c1)C(=O)c1cccc(O[C@@H]3O[C@H](CO)[C@@H](O)[C@H](O)[C@H]3O)c1C2=O [PULMATIN]	> 100	31	–
Oc1ccc(CCc2cc(O)cc(O)c2)cc1 [DIHYDRORESVERATROL]	76	–	–
COc1ccc(CCc2cc(O)cc(O[C@@H]3O[C@H](CO)[C@@H](O)[C@H](O)[C@H]3O)c2)cc1O	> 100	8	–
COc1ccc(/C=C/c2cc(OC)cc(OC)c2)cc1 [TRISMETHOXYRESVERATROL]	22	–	–
COc1ccc(/C=C/c2cc(O)cc(O[C@@H]3O[C@H](CO)[C@@H](O)[C@H](O)[C@H]3O)c2)cc1	> 100	13	–
Cc1cc(O)c2c(c1)C(=O)c1cccc(O[C@@H]3O[C@H](COC(=O)c4cc(O)c(O)c(O)c4)[C@@H](O)[C@H](O)[C@H]3O)c1C2=O	> 100	31	–
COc1cc(/C=C/c2cc(O)cc(O)c2)ccc1O	63	–	–
OC[C@H]1O[C@@H](Oc2cc(CCc3cc(O)cc(O)c3)ccc2O)[C@H](O)[C@@H](O)[C@@H]1O	> 100	6	–
O=C1c2cccc(O)c2C(=O)c2c(O)cc(CO)cc21 [ALOE-EMODIN]	–	–	inhibition at 10 µM (Mus musculus [4]): 38%; IC50 (Mus musculus [5]): > 10 µM
COc1ccc(/C=C/c2cc(O)cc(O)c2)cc1 [RESVERATROL 4'-METHYL ETHER]	–	–	inhibition at 30 µM (Mus musculus [6]): 13%; IC50 (Mus musculus [3]): > 30 µM
COc1ccc(CCc2cc(O)cc(O)c2)cc1O	49	–	–
COc1ccc(/C=C/c2cc(O)cc(O)c2)cc1O	48	–	–
O=C(/C=C/c1ccc(O)c(O)c1)OCCc1ccccc1 [CAFFEIC ACID PHENETHYL ESTER]	40	–	–
